Results pooled from the literature.
Compare with care: the assays were run in different laboratories.
Target: Mitogen-activated protein kinase 3 (MAPK3, Homo sapiens, UniProt P27361)

Structure (SMILES)	assay	setting	endpoint	value
CCCCC(=O)Nc1ccc(-c2ccc3ncn(CCC)c(=O)c3c2)cn1	binding, competition with immobilised ligand	0.5 µM	remaining binding	97%
CC#CC(=O)N1CCC[C@H]1c1nc(-c2ccc(C(=O)Nc3ccccn3)cc2)c2c(N)nccn12	enzyme activity, inhibitor	1 µM	inhibition	12%
Cc1cc(O)c(-c2ccc([C@@H](C)CN(C)C)cc2)c2c1[nH]c(=O)c1sccc12	enzyme activity, inhibitor	0.1 µM	inhibition	15.1%
O=C(O)CCC(=O)OCCN(Cc1ccc(Oc2ccc([N+](=O)[O-])cc2)cc1)C(=O)C(Cl)Cl	enzyme activity, inhibitor, ADP detection	10 µM	inhibition	49.3%
N#Cc1ccc(NC(=O)Nc2ccccc2)cc1	cell-free assay, competition with immobilised ligand	25 µM	remaining binding	100%
C[C@H]1CC[C@H](n2c3cnccc3c3cnc(Nc4ccc5c(n4)CCN(C(=O)CO)C5)nc32)CC1	cell-free assay	1 µM	remaining signal	100%
c1ccc(-c2ccc3c(c2)NC(C2Nc4cc(-c5ccccc5)ccc4O2)O3)cc1 (stereo not shown)	enzyme activity, inhibitor, ADP detection	10 µM	inhibition	54.7%
Cc1ccc(NC(=O)c2ccnc(C(F)(F)F)c2)cc1-c1cc(OCCO)nc(N2CCOCC2)c1	binding	1 µM	remaining binding	100%
C#Cc1cc(-c2cc(Nc3nc(N[C@@H](C)c4ccc(F)cn4)ncc3Cl)n[nH]2)ccc1C=O	enzyme activity, inhibitor	0.2 µM	inhibition	5.48%
C=CC(=O)N1CCC[C@@H](n2nc(-c3ccc(Oc4ccccc4)cc3)c3c(N)ncnc32)C1	enzyme activity, inhibitor	1 µM	inhibition	3%
